According to ChEMBL document CHEMBL1949587 (Bioorg Med Chem, 2012):
Converted amounts (≈) assume the structure as drawn.

What was measured:
[1] = tested on: HUVEC; experiment: Selectivity ratio of IC50 for human HCT116 cells to IC50 for HUVEC cells
[2] = tested on: HCT-116; experiment: Antiproliferative activity against human HCT116 cells; format: cell-based
[3] = tested on: HUVEC; experiment: Antiangiogenic activity in HUVEC assessed as inhibition of VEGF-induced cell proliferation after 4 days; format: functional, cell-based; conditions: Homo sapiens, 96 h
Method in brief: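 HUVECs maintained in RPMI1640 with 10% FCS, 50 μg/mL heparin and ECGS, then seeded at 3000 cells/well in RPMI1640 with 5% FCS and 20 ng/mL VEGF, with compound at serially diluted concentrations. Incubated at 37 °C, 5% CO₂. Read-out is Cell Counting Kit-8, absorbance at 450 nm. Inhibition = (1−T/C)×100 against untreated control.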

[4] = Solubility of the compound in fasted state simulated intestinal fluid at 10 mM after 2 hrs by HPLC-UV analysis; format: physicochemical
Method in brief: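 Triplicate samples made from 10 mM DMSO stocks. DMSO evaporated (1 h), residue dissolved in FaSSIF and shaken 2 h. Solutions filtered, filtrate analysed by UV or HPLC-UV against a four-point calibration curve from the stocks. Result in µg/mL.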

[5] = Clearance in mouse liver microsome at 5 uM after 60 mins by LC-MS/MS analysis; format: ADME; conditions: liver microsomes, read-out: CLH
Method in brief: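 Test compound at 5 µM incubated with mouse liver microsomes, 1.0 mg protein/mL, in 50 mM potassium phosphate pH 7.4 at 37 °C. Started by adding NADPH generating system (glucose 6-phosphate 3.2 mM, β-NADP 2.6 mM, MgCl2 6.5 mM). Substrate depletion measured against internal standard. Intrinsic clearance is the first-order decay constant normalized to protein.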

[6] = molecular target: Vascular endothelial growth factor receptor 2 (Homo sapiens, UniProt P35968); experiment: Inhibition of VEGFR2
[7] = tested on: Calu-6; experiment: Antiangiogenic activity in human Calu6 cells xenografted in BALB/c mouse assessed as microvessel density reduction at 300 mg/kg, po after 11 days by immunohistochemical staining method; format: functional; design: scale not given: the % may be the effect or the level left
Method in brief: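 Female Balb/c nude mice given Calu-6 cells s.c. in the flank, 5.0×10⁶ cells per mouse. Dosing was oral, once daily for 11 days, starting once tumors reached 150 mm³. Tumors taken 24 h after the last dose and frozen-sectioned from the mid-portion. Vessels stained with anti-mouse CD31 and counted by image analysis. Density decrease expressed against control.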

[8] = tested on: Calu-6; experiment: Antitumor activity against human Calu6 cells xenografted in BALB/c mouse assessed as tumor growth inhibition at 600 mg/kg, po for 11 days relative to control; format: functional; conditions: Calu-6, 264 h, read-out: TGI
Method in brief: (§1)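 Calu-6 cells in Hanks' balanced salt solution implanted s.c. in the flank of female Balb/c nude mice, 5.0×10⁶ per mouse. Oral dosing once daily for 11 days, starting at tumor volume 150 mm³. Volume = 1/2 × long × short². Tumor growth inhibition taken from change in volume of the treated group against change in controls.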

[9] = Lipophilicity, log D of the compound at pH 7; format: physicochemical; conditions: buffer
[10] = tested on: Calu-6; experiment: Antitumor activity against human Calu6 cells xenografted in BALB/c mouse assessed as tumor growth inhibition at 300 mg/kg, po for 11 days relative to control; format: functional; conditions: Calu-6, 264 h, read-out: TGI; method in brief: as §1
[11] = dose 600 mg/kg, in the assay text read “600 mg/kg” for “300 mg/kg”

Vascular endothelial growth factor receptor 2, sequence (P35968 whole entry): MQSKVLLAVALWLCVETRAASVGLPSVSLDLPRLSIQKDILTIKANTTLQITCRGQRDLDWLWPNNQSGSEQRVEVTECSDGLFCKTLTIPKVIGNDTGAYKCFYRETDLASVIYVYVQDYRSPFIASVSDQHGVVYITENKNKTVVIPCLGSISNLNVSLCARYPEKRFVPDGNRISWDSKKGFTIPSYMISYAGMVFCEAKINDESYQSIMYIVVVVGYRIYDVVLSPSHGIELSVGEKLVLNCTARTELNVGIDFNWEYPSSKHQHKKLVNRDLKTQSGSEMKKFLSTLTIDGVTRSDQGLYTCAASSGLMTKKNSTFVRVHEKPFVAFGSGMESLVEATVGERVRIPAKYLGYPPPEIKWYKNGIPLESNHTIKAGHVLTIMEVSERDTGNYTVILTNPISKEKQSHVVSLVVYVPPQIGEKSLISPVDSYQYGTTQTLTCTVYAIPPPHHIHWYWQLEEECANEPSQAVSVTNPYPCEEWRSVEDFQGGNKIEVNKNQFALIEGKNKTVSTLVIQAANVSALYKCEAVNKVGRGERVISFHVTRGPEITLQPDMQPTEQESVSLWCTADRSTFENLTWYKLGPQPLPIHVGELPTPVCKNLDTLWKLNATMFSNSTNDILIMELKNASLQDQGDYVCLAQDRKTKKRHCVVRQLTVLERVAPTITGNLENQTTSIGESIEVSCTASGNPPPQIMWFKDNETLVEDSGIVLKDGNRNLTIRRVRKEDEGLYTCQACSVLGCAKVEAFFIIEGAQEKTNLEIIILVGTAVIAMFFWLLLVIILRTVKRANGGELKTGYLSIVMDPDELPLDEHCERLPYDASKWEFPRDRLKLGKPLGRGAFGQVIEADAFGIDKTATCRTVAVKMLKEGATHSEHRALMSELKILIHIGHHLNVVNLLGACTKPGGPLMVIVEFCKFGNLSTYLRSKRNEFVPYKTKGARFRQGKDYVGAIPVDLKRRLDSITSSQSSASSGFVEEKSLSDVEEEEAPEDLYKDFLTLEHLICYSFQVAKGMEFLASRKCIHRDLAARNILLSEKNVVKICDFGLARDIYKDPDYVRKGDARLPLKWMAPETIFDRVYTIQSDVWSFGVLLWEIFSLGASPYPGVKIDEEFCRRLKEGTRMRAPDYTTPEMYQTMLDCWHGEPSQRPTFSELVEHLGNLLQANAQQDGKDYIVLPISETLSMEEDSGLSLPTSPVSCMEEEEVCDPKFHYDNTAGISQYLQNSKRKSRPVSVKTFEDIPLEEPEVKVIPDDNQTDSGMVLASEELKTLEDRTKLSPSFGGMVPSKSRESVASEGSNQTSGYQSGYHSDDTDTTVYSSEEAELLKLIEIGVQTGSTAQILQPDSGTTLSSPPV

With `COc1ccc(C(C)=O)cc1COc1cccc(C)c1` the “Ratio IC50” value [1] was 8.6, the IC50 [2] was 24 µM and the IC50 [3] was 2.8 µM.
With `COc1ccc(C(N)=O)cc1/C=C/c1ccc(Cl)c(Cl)c1` the “Ratio IC50” value [1] was 20, the IC50 [2] was 11 µM and the IC50 [3] was 0.56 µM.
In the case of `COc1ccc(C(N)=O)cc1/C=C/c1ccc(Cl)cc1Cl`, the “Ratio IC50” value [1] is reported as >19, the IC50 [2] is reported as > 50 µM and the IC50 [3] is reported as 2.6 µM.
With `CCNC(=O)c1ccc(OC)c(/C=C/c2ccc(Cl)cc2)c1` the “Ratio IC50” value [1] was 94, the IC50 [2] was 15 µM and the solubility at 2 h, 10000 µM [4] was 9 µg/mL (≈ 28.5 µM). The microsomal CLint at 5 µM [5] was 187 µL/min/mg and the IC50 [3] was 0.16 µM.
With `COc1ccc(C(N)=O)cc1/C=C/c1cccc(C#N)c1` the “Ratio IC50” value [1] was 0.4, the IC50 [2] was 19 µM and the IC50 [3] was 49 µM.
For `COc1ccc(C(N)=O)cc1/C=C/c1ccccc1C`, the “Ratio IC50” value [1] was 4.8, the IC50 [2] was 11 µM and the IC50 [3] was 2.3 µM.
With `COc1ccc(C#N)cc1COc1ccc(Cl)c(C)c1` the “Ratio IC50” value [1] was >33, the IC50 [2] was > 50 µM and the IC50 [3] was 1.5 µM.
For `CNC(=O)c1ccc(OC)c(/C=C/c2ccc(Cl)cc2)c1`, the “Ratio IC50” value [1] was 84, the IC50 [2] was 16 µM and the solubility at 2 h, 10000 µM [4] was 24 µg/mL (≈ 79.5 µM). For the same molecule, the microsomal CLint at 5 µM [5] was 331 µL/min/mg and the IC50 [3] was 0.19 µM.
In the case of `CCCOc1ccc(C(N)=O)cc1/C=C/c1ccc(Cl)cc1`, the “Ratio IC50” value [1] is reported as 38, the IC50 [2] is reported as > 50 µM and the solubility at 2 h, 10000 µM [4] is reported as 4 µg/mL (≈ 12.7 µM). It also gave a microsomal CLint at 5 µM [5] of 83 µL/min/mg and an IC50 [3] of 1.3 µM.
In the case of `COc1ccc(C(N)=O)cc1/C=C/c1ccccc1Cl`, the “Ratio IC50” value [1] is reported as 2.2, the IC50 [2] is reported as > 50 µM and the IC50 [3] is reported as 23 µM.
With `COc1ccc(C(N)=O)cc1/C=C/c1ccc(C(C)(C)C)cc1` the “Ratio IC50” value [1] was 54, the IC50 [2] was 20 µM and the IC50 [3] was 0.37 µM.
In the case of `COc1ccc(C(N)=O)cc1/C=C/c1ccc(Cl)cc1F`, the “Ratio IC50” value [1] is reported as >5.9, the IC50 [2] is reported as > 10 µM and the IC50 [3] is reported as 1.7 µM.
In the case of `COc1ccc(C(N)=O)cc1/C=C/c1ccc([N+](=O)[O-])cc1`, the “Ratio IC50” value [1] is reported as 4.7, the IC50 [2] is reported as 22 µM and the IC50 [3] is reported as 4.7 µM.
With `COC(=O)c1ccc(OC)c(COc2ccc(Cl)c(C)c2)c1` the “Ratio IC50” value [1] was 10, the IC50 [2] was 23 µM and the IC50 [3] was 2.3 µM.
In the case of `COc1ccc(C(C)=O)cc1COc1ccc(Cl)c(C)c1`, the IC50 [6] is reported as > 50 µM, the Activity [7, 11] is reported as 15% and the “Ratio IC50” value [1] is reported as 26. For the same molecule, the IC50 [2] was 34 µM, the IC50 [3] was 1.3 µM and the inhibition in vivo at 600 mg/kg [8] was 34%.
For `COc1ccccc1/C=C/c1cc(C(N)=O)ccc1OC`, the “Ratio IC50” value [1] was >8.8, the IC50 [2] was > 50 µM and the IC50 [3] was 5.7 µM.
In the case of `COc1ccc(C(N)=O)cc1/C=C/c1ccc(Cl)cc1`, the IC50 [6] is reported as > 50 µM, the Activity ([7]; dose 300 mg/kg) is reported as 60% and the “Ratio IC50” value [1] is reported as 82. For the same molecule, the IC50 [2] was 7.1 µM, the logD [9] was 4 and the solubility at 2 h, 10000 µM [4] was 16 µg/mL (≈ 55.6 µM). The microsomal CLint at 5 µM [5] was 110 µL/min/mg, the IC50 [3] was 0.087 µM and the inhibition in vivo at 300 mg/kg [10] was 71%.
With `COc1ccc(C(N)=O)cc1COc1ccc(Cl)c(C)c1` the IC50 [6] was > 50 µM, the Activity [7, 11] was 0% and the “Ratio IC50” value [1] was >78. For the same molecule, the IC50 [2] was > 50 µM, the microsomal CLint at 5 µM [5] was 414 µL/min/mg and the IC50 [3] was 0.64 µM. It also gave an inhibition in vivo at 600 mg/kg [8] of 14%.
For `COc1ccc(C(N)=O)cc1/C=C/c1ccccc1OC(F)(F)F`, the “Ratio IC50” value [1] was 4, the IC50 [2] was 36 µM and the IC50 [3] was 8.9 µM.
For `CN1CCN(CCOc2ccc(C(N)=O)cc2/C=C/c2ccc(Cl)cc2)CC1`, the “Ratio IC50” value [1] was 0.8, the IC50 [2] was 7.5 µM and the solubility at 2 h, 10000 µM [4] was 164 µg/mL (≈ 410 µM). The microsomal CLint at 5 µM [5] was 251 µL/min/mg and the IC50 [3] was 9.5 µM.
In the case of `COc1ccc(/C=C/c2cc(C(N)=O)ccc2OC)cc1`, the “Ratio IC50” value [1] is reported as 2.2, the IC50 [2] is reported as 19 µM and the IC50 [3] is reported as 8.8 µM.
For `COc1ccc(C(N)=O)cc1/C=C/c1ccc(Br)cc1`, the “Ratio IC50” value [1] was 39, the IC50 [2] was 22 µM and the IC50 [3] was 0.56 µM.
With `COc1ccc(C(=O)NC(CO)CO)cc1/C=C/c1ccc(Cl)cc1` the “Ratio IC50” value [1] was 9.3, the IC50 [2] was 14 µM and the solubility at 2 h, 10000 µM [4] was 251 µg/mL (≈ 694 µM). The microsomal CLint at 5 µM [5] was 8 µL/min/mg and the IC50 [3] was 1.5 µM.
